# Bioassay records: PubChem, The Scripps Research Institute Molecular Screening Center
# HTR5A ag: HTR5A agonists in luminescence cell assay, primary screen, counter-screen for OPRM1-OPRD1 heterodimer agonist project, full-deck HTS | activation, % at 9.3 µM | 5-hydroxytryptamine receptor 5A (Homo sapiens), P47898 | cell-based | 340,000 tested, 0.61% active; in the data active = activation mostly above about 9.5%, no sharp cut-off; inactive = mostly below about 7.6%;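 also: 0% = cells with vehicle only and 100% = reference agonist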
# Target sequence (P47898 whole entry, looked up): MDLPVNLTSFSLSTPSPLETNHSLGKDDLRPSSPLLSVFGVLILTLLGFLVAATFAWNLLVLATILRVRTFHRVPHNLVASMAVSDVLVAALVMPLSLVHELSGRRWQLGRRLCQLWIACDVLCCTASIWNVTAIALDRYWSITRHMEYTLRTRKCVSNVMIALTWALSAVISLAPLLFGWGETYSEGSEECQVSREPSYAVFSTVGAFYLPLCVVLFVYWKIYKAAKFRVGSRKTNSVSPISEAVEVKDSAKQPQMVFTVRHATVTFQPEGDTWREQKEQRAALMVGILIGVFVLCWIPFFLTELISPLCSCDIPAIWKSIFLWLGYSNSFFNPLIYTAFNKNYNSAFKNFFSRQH
# MC4R barr agon: MC4R agonists recruiting beta-arrestin, primary screen, cell-based, luminescence, agonist arm of biased-ligand search; Melanocortin receptor 4 (Homo sapiens), P32245; U2OS MC4R beta-arrestin complementation; percent of melanotan II response, DMSO zero; activation, % at 8.9 µM; 360,000 tested, 0.98% active;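 active = activation above a per-plate cutoff, the mean activation of sample wells on that plate plus 3 SD, cut at about 8% in these data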
# OPRM1-OPRD1 ag: agonists of OPRM1-OPRD1 heterodimerization, primary screen, cell-based, luminescence; AID 504326, 2011; activation, % at 9.3 µM; 340,000 tested, 0.3% active; cells; Mu-type opioid receptor (Homo sapiens) + Delta-type opioid receptor (Homo sapiens), …; in the data active = activation above about 18%;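 also: 0% = vehicle-treated cells and 100% = reference agonist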
# HTR5A inv ctr: HTR5A inverse agonists in luminescence cell assay, primary screen, counter-screen for OPRM1-OPRD1 heterodimer inverse agonist project, full-deck HTS. 5-hydroxytryptamine receptor 5A (Homo sapiens), P47898. HTR5A cell line, inverse agonism. inhibition, % at 9.3 µM. 340,000 tested, 0.083% active. AID 504634, 2011; in the data active = inhibition mostly above about 23%, no sharp cut-off; inactive = mostly below about 18%;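 also: 0% = cells with DMSO and 100% = no-cell wells with DMSO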
# MC4R antagonist: MC4R antagonists of cAMP signaling, primary screen, cell-based, TR-FRET, antagonist arm of biased-ligand search; AID 540295, 2011; MC4R-expressing cells, MTII-stimulated cAMP, LANCE TR-FRET; Melanocortin receptor 4 (Homo sapiens), P32245; inhibition, % at 6.5 µM; 360,000 tested, 0.48% active;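 active = inhibition above its plate's cutoff, the mean of tested wells on that plate plus 3 SD, cut at about 29% in these data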;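 also: 0% = Melanotan II alone and 100% = Melanotan II plus saturating MCL0020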
#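 Material – human MC4R-expressing U2OS cells · Repeats – no replicates · Detection – TR-FRET with Eu-cAMP and labeled anti-cAMP, 671 nm · Times – compound 30 min, challenge 1 h, detection 1 h · Compound – single nominal compound dose of 6.5 µM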
# OPRM1-OPRD1 inv: inverse agonists of MOR-DOR heterodimerization, primary screen, cell-based, luminescence; Mu-type opioid receptor (Homo sapiens) + Delta-type opioid receptor (Homo sapiens), …; inhibition, % at 9.3 µM; cell-based MOR-DOR heterodimer luminescence, inverse agonism; 340,000 tested, 0.21% active; in the data active = inhibition above about 22%, passing the limit was not always enough;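 also: 0% = cells with DMSO and 100% = wells without cells with DMSO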
# MC4R barr ag: MC4R beta-arrestin agonists, retest, confirmation, cell-based, luminescence, U2OS. 2,400 tested, 31% active. AID 602192, 2012. U2OS MC4R beta-arrestin recruitment; scaled DMSO 0%, Melanotan II 100%. activation, % at 8.9 µM. shares compounds with MC4R barr agon;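 active = mean activation across replicates above the hit cutoff set in the earlier primary screen, cut at about 8% in these data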
# MOR DOR agonist: agonists of MOR-DOR heterodimerization, counter-screen for MC4R biased agonist project, cell-based, luminescence; shares compounds with MC4R barr agon; U2OS PathHunter beta-arrestin, beta-gal luminescence; percent of deltorphin B response, DMSO zero; activation, % at 9.2 µM; 2,400 tested, 5.8% active; AID 602194, 2012;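 active = mean activation across replicates exceeds the hit threshold derived in the earlier primary screen, cut at about 18% in these data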;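 also: 100% = deltorphin B at 0.9 µM final and 0% = DMSO alone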
# * = called active by the depositor; · = no result shown. Sampled rows, rich in hits. Any-hit rate of the full collection: about 2.4%.
SMILES,HTR5A ag,MC4R barr agon,OPRM1-OPRD1 ag,HTR5A inv ctr,MC4R antagonist,OPRM1-OPRD1 inv,MC4R barr ag,MOR DOR agonist
FC(F)(F)c1cccnc1Oc1ccc(C2=NCCS2)cc1,1,42*,3,-5,3,-14,24*,7
COc1ccccc1C(=O)COC(=O)c1cc(=O)[nH]c2ccccc12,3,2,-1,-8,1,6,·,·
COc1ccccc1-c1cc(NC=O)c2ncc(-c3cccc(C(C)=O)c3)n2c1,·,9.9*,·,·,-43,·,14*,4
Cc1ccc(NC(=O)c2ccc(OC(=O)CCN3C(=O)c4ccccc4C3=O)cc2)cc1,2,12*,2,-24,6,-13,2,3
COc1ccc(Cl)cc1NC(=O)c1c(-c2ccccc2)noc1C,7,27*,13,-26,-1,-72,0,3
Nc1ccc(C(=O)OCC(=O)c2cccc([N+](=O)[O-])c2)cc1,-7,-3,-3,18,10,19,·,·
CC(=O)N1c2ccc(S(=O)(=O)N3CCCC3)cc2CC1C(=O)NC(C)C (stereo unspecified),-1,-2,-3,4,-3,15,·,·
CCOc1ccc(NC(=S)NC(=O)/C=C/c2ccc(C)cc2)c([N+](=O)[O-])c1,16,38*,2,-28,-18,-13,17*,6
COc1ccc(F)cc1-c1cc(NC=O)c2ncc(-c3cccc(C(F)(F)F)c3)n2c1,·,10*,·,·,-23,·,6,2
COC(=O)C1=C(C)N(CCCCCC(=O)O)C(=O)NC1c1ccccc1 (stereo unspecified),18,0,-1,-48,-4,8,·,·
COC(=O)c1sc2nc(C)nc(SCC(=O)C(C)(C)C)c2c1C,1,-2,-2,-2,4,10,·,·
COc1cc(-c2nc(-c3ccc(NC(=O)c4ccc5c(c4)OCO5)cc3)no2)cc(OC)c1OC,-1,23*,1,-17,10,-8,28*,24*
C/C(CC(=O)Nc1ccc(Cl)c(C(F)(F)F)c1)=N\NC(=O)c1cc2ccccc2cc1O,3,-1,-1,-8,4,8,·,·
COc1ccc(C[C@H]2CN3C(=NC[C@H]3Cc3ccccc3)N2CCNC(=O)c2ccc(C)c(Br)c2)cc1,8,16*,13,-59,9,-77,22*,27*
CCCOc1ccc(N2CC(C(=O)NC3=NCCS3)CC2=O)cc1 (stereo unspecified),1,0,-2,-1,1,12,·,·
CC#CC(=O)N1CCC(CO)(CCc2ccccc2)CC1,-1,-2,-1,11,12,8,·,·
CC(=O)Nc1cccc(NC(=O)C2CCN(C(=O)c3ccco3)CC2)c1,-1,2,1,-5,5,-9,·,·
CCN1CCN(C(c2cccs2)C(C)NS(=O)(=O)c2ccccc2)CC1 (stereo unspecified),3,1,0,-18,0,0,·,·
COc1cc(C(N)=O)ccc1OCc1ccccc1,4,0,-1,-11,1,4,·,·
COc1ccc(C2CC(c3ccc(Cl)cc3Cl)n3nc(N)nc3N2)cc1 (stereo unspecified),-1,15*,-1,2,5,3,13*,7
NC(=O)c1cc2cc(Cc3ccccc3Cl)ccc2oc1=O,6,11*,0,-46,-6,2,-2,6
O=C(c1ccc(COc2ccccc2Br)o1)N1N=C(C(F)F)CC1(O)C(F)F (stereo unspecified),2,15*,12,16,13,-63,8,11
CCOc1ccc(N2C(=O)/C(=C/c3cccs3)N(C)C2=S)cc1,4,26*,4,40,4,-19,12*,4
Cc1cccc(OCC(=O)NNC(=O)Nc2cccc(Cl)c2)c1C,-2,10*,0,-5,-1,3,4,5
Cc1cc(C)nc(SCC(=O)Nc2ncc(Cc3cccc(Cl)c3)s2)n1,-2,16*,2,-11,2,-12,8,3
SMILES,HTR5A ag,MC4R barr agon,OPRM1-OPRD1 ag,HTR5A inv ctr,MC4R antagonist,OPRM1-OPRD1 inv,MC4R barr ag,MOR DOR agonist
CCN(CC)c1ccc2cc(C(=O)NCc3ccc(F)cc3)c(=N)oc2c1,0,13*,-1,0,22,5,1,7
Cc1ccc(C)c(C(=O)COC(=O)c2n[nH]c3ccccc23)c1,4,16*,7,-17,-14,-36,16*,8
CCOC(=O)c1sc(N(Cc2ccccc2)C(=O)CCl)nc1C,1,16*,4,-3,25,-24,4,38*
CCC(CC)NCC(O)COc1ccc(Br)cc1 (stereo unspecified),-5,-1,-2,13,-3,9,·,·
O=C(Nc1cc(Cl)cc(Cl)c1)C(c1ccccc1)N1CCCCC1 (stereo unspecified),3,7,10,-11,-2,-54,·,·
O=C(Nc1ccccc1OC(F)F)c1oc2ccccc2c1COc1ccccc1,2,27*,1,-12,-20,-7,14*,4
Nc1cccnc1Oc1ccc(F)cc1,-7,-1,0,-8,5,1,·,·
Cc1c(CCOC(=O)C23CC4(C)CC(C)(CC(C)(C4)C2)C3)sc[n+]1CC(=O)c1ccccc1,6,17*,1,-16,-2,-7,16*,18
Cc1ccc(-c2cc(C(=O)Nc3cc(C)ccc3C)[nH]n2)c(O)c1,4,1,1,19,7,-9,·,·
Cc1ccc(OCC(=O)NC(=S)Nc2cccc(NC(=O)c3ccccc3Cl)c2)cc1,-2,15*,-3,-5,1,15,6,4
CN(C)S(=O)(=O)c1ccc(Cl)c(NC(=O)COC(=O)CN2C(=O)C3CCCCC3C2=O)c1 (stereo unspecified),1,-1,-2,-2,3,12,·,·
